# Screening data (PubChem BioAssay)
# RGS4 pot – RGS4 potentiation or activation | HEK293 M3R/inducible RGS4, carbachol calcium flux Fluo4; hits give low values | B-score at 10 µM | 0.92% of 310,000 active | AID 463111;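 active means B-score of the integrated calcium signal more than 4 SD below the library mean, with starting fluorescence not abnormally high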;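 further: negative B-score means reduced calcium response which marks RGS4 activation or potentiation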
#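 Test system: HEK293 cells with stable M3R and inducible RGS4; also added: carbachol at ECmax as muscarinic agonist stimulus; schedule: dye loading 30 min 37 °C, buffer rest 30 min RT; technique: kinetic calcium fluorescence imaging with Fluo4-AM dye, 2 µM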
# RGS4 block – inhibitors of human RGS4 | P49798 | HEK293 M3R/RGS4 inducible, Fluo-4 calcium flux; hits give high values; triggered by carbachol at its EC20 | B-score at 10 µM | 0.45% of 310,000 active | AID 463165;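 active means B-score, a plate-corrected calcium signal, over three deviations above library mean, with baseline fluorescence within five deviations of library mean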;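 further: RGS4 expression induced by doxycycline in cells with stable M3 receptor; B-score is computed from the integrated fluorescence ratio over baseline after carbachol; higher B-score means a larger calcium signal and so more RGS4 inhibition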
# Target sequence (P49798 whole entry, looked up): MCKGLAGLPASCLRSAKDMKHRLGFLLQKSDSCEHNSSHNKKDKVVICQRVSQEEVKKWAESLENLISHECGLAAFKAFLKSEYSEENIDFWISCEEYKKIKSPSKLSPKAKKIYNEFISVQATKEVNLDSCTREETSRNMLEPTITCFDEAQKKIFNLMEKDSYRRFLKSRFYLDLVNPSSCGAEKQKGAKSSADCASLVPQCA
# MrgX1 allo act – human MrgX1 positive allosteric modulation, primary screen | Q96LB2 | MrgX1-HEK293, Fluo-4 calcium flux, FDSS; hits give high values | B-score at 10 µM | 0.63% of 310,000 active;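 active means plate-corrected calcium response at least 3 library SD above typical, normal starting fluorescence, not activating the receptor alone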;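 further: compound read alongside a low EC10 to EC30 dose of BAM8-22 agonist; peak minus trough fluorescence over baseline measured at the second addition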
# Target sequence (Q96LB2 whole entry, looked up): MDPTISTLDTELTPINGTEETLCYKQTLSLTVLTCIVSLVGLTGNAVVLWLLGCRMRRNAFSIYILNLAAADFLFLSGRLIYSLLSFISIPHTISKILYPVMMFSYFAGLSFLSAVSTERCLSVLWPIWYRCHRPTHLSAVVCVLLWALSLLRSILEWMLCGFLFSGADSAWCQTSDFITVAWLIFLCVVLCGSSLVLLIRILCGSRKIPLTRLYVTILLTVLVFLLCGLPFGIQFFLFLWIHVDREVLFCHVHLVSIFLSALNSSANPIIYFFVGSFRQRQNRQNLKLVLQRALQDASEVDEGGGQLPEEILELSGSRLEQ
# MrgX1 agonist – agonists of human MrgX1 receptor; Q96LB2; MrgX1-HEK293 cells, Fluo-4 calcium fluorescence, agonist mode; hits give high values; 0.44% of 310,000 active; AID 588627; B-score at 10 µM;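 active means calcium response B-score plate-corrected fluorescence ratio at least 3 library SD, with starting fluorescence B-score inside 5 SD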
#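 Material – MrgX1-expressing HEK293 cells · Input – 15,000 cells seeded per well · Dosing – compound as first of three additions · Times – overnight seeding, then 1 h dark dye loading · Measured by – kinetic Fluo-4 NW fluorescence of intracellular calcium · Read-out – B-scored fluorescence response ratio · Benchmarks – positive and negative control wells on each plate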
# MrgX1 antag – human MrgX1 receptor antagonism, primary screen; Q96LB2; MRGX1-HEK293 calcium flux, Fluo-4, BAM8-22 antagonism; hits give low values; B-score at 10 µM; 1.3% of 310,000 active;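 active means calcium-response B-score plate-corrected more than 3 library SD below zero, starting fluorescence within 5 deviations, no agonist response on first addition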;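 further: peak minus trough fluorescence over baseline after final BAM8-22 challenge near maximal dose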
# RGS4 inh valid – RGS4 inhibitor validation. calcium response, % at 10 µM. 65% of 1,700 active. HEK293 M3R/RGS4, carbachol calcium Fluo-4 fluorescence; carbachol added at its EC20; 0 = buffer wells, 100 = carbachol control. AID 492999. shares compounds with RGS4 block;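 active means duplicate-averaged calcium response above the buffer-only control mean plus 5 SD of those controls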;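 further: integrated fluorescence ratio F max minus min over baseline F0; higher response in RGS4-induced cells means RGS4 inhibition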
# RGS4 uninduced – checks RGS4 inhibitor effects in non-induced HEK293 M3R cells; shares compounds with RGS4 block; activity (percent), % at 10 µM; 20% of 1,900 active; carbachol calcium Fluo-4; submaximal (EC20) carbachol stimulus; buffer wells 0%, carbachol control wells 100%; call rule not given here;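 further: RGS4 induction absent so cells express M3R without RGS4; higher means more calcium signal and flags a non-specific hit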
# RGS4 inh ctr2 – second counter-screen for RGS4 inhibitors: non-induced cells without carbachol | calcium response (agonist-mode artifact), % at 10 µM | HEK293 M3R/RGS4 non-induced, Fluo-4 calcium, no carbachol; normalised: buffer wells 0%, carbachol wells 100% | 22% of 1,900 active | shares compounds with RGS4 block | AID 493001;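 active means duplicate-averaged calcium rise in uninduced cells above buffer wells' mean plus 5 SD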
# Numbers without * were called inactive; i = inactive; . = no result given. An excerpt weighted towards active compounds, which were near 3.5% of everything screened.
SMILES,RGS4 pot,RGS4 block,MrgX1 allo act,MrgX1 agonist,MrgX1 antag,RGS4 inh valid,RGS4 uninduced,RGS4 inh ctr2
CCC1S/C(=N/N=C/c2cccs2)NC1=O (stereo not given),i,i,i,i,i,.,i,i
O=C(Cc1ccsc1)Nc1ccc(S(=O)(=O)C(F)F)cc1,i,i,i,i,i,.,.,.
Cc1ccc(-c2ccc(/C=N\NC(=O)C3C(=O)NCC3c3ccccc3)o2)cc1Cl (stereo not given),i,i,i,i,i,.,i,i
Cc1nn(CCOc2ccccc2)c(=O)n1-c1ccccc1,i,i,i,i,i,.,.,.
CCC(=O)NC(c1ccccc1)c1c(OC(C)=O)ccc2ccccc12 (stereo not given),i,i,i,i,i,.,45%*,7.0%*
O=[N+]([O-])c1cccc(NC(=S)Nc2nc(-c3ccc(Cl)cc3Cl)cs2)c1,i,i,i,i,i,.,.,.
COc1ccc(C(=O)N2CCN(C)C(=O)[C@@H]2C)cc1OC1CCN(C(C)C)CC1,i,i,i,i,i,.,.,.
CC(=O)c1ccc(NC(=S)N(CCCN(C)C)Cc2ccccc2)cc1,i,i,i,i,i,.,.,.
CCOc1ccc(NC(=S)N(CCOC)C2CCN(C(C)C)CC2)cc1,i,i,i,i,i,.,.,.
Cc1[nH]n(-c2ncc(-c3ccccc3)s2)c(=O)c1C(c1ccc(Cl)cc1)C(C#N)C#N (stereo not given),i,14*,i,i,-5.3*,70%*,i,52%*
Cc1ccc(S(=O)(=O)NCCC(=O)N2CCN(S(=O)(=O)c3ccccc3)CC2)cc1C,i,i,i,i,i,.,.,.
CCc1nnc(NC(=O)c2cc(-c3ccncc3)nc3ccccc23)s1,i,4.9*,i,i,i,18%*,i,i
Fc1ccc(-c2[nH]ncc2CN2CCN(c3ccc(F)cc3)CC2)cc1,i,6.9*,i,i,i,22%*,50%*,i
O=C(CSc1nnc(COc2ccccc2)o1)Nc1ccc(F)cc1,i,i,i,i,i,.,.,.
COc1ccc(Nc2nc(N3CCOCC3)nc(N3CCOCC3)n2)c(OC)c1,i,i,i,i,i,i,i,i
COc1ccc(-n2c(SCC#N)nnc2-c2ccc(NS(=O)(=O)c3ccc(C)cc3)cc2)cc1,i,7.2*,i,i,i,13%*,i,i
CCO[C@@H]1OC(C(=O)N2CCCCCCC2)=C[C@H](c2cn(C(C)=O)c3ccccc23)[C@H]1CCCO,i,i,i,i,i,.,.,.
Cc1cc(Cl)ccc1Nc1ncccc1C(N)=O,i,5.3*,i,i,i,12%*,i,i
COc1ccccc1/C=N\NC(=O)c1ccc(COc2ccc(C)c(C)c2)o1,i,i,i,i,i,.,.,.
CN(C)CCC(=O)c1cccc(Br)c1,i,6.8*,i,i,i,i,i,28%*
COc1ccc2c(c1OC)C(=O)OC2Nc1nc(-c2ccc(-c3ccccc3)cc2)cs1 (stereo not given),i,i,i,i,i,i,i,8.0%*
O=c1[nH][nH]c(-c2ccccc2O)c1C(C[N+](=O)[O-])c1ccc(Br)cc1 (stereo not given),i,15*,i,i,i,32%*,36%*,20%*
CCC(C)(C)n1nnnc1C(c1ccc(F)cc1)N1CCN(C(=O)c2ccco2)CC1 (stereo not given),i,i,i,i,i,.,.,.
CC(/C=C/c1ccc(N(C)C)cc1)=N\N=C(/N)SC1CC(=O)N(c2ccc(C(=O)O)cc2)C1=O (stereo not given),i,i,i,i,i,.,.,.
C/C(=N\N=C(/N)SC1CC(=O)N(c2ccc(Cl)cc2)C1=O)c1cccs1 (stereo not given),i,8.7*,i,i,i,5.0%*,40%*,i
SMILES,RGS4 pot,RGS4 block,MrgX1 allo act,MrgX1 agonist,MrgX1 antag,RGS4 inh valid,RGS4 uninduced,RGS4 inh ctr2
Fc1ccc(N2CCN(Cc3cn[nH]c3-c3ccccc3)CC2)cc1,i,i,i,i,i,.,i,i
CCOC(=O)Cc1csc(Nc2ccc(Cl)cc2)n1,i,i,i,i,i,.,.,.
CCCn1c2c(c(O)c(C(=O)Nc3nccs3)c1=O)CCCC2,i,i,i,i,i,.,.,.
CCOC(=O)/C(C#N)=C/c1cn(CCC(=O)O)nc1-c1ccc(Cl)cc1,i,i,i,i,i,i,i,i
CCC(C)NS(=O)(=O)c1cc2c3c(c1)CCC(=O)N3CCC2 (stereo not given),i,i,i,i,i,.,.,.
COc1ccc2c(=O)c3ccccc3oc2c1,i,i,i,i,i,.,.,.
O=C(C1CC(=O)N(c2ccccc2)C1)N1CCN(c2ccccc2F)CC1 (stereo not given),i,i,i,i,i,.,.,.
O=C(Nc1ccc([N+](=O)[O-])cc1Cl)c1cc(Cl)ccc1O,.,.,i,i,i,.,.,.
Cc1cc(Nc2cccc(C(=O)O)c2)n2ncnc2n1,i,i,i,i,i,.,.,.
CN(C)CCC(=O)C(Cc1ccccc1)c1ccccc1 (stereo not given),i,i,i,i,i,.,.,.
Cc1cc(C)n2nc(C)c(-c3ccccc3)c2n1,i,i,i,i,i,.,.,.
O=C(CCN1CCN(c2ccccc2)CC1)c1ccc(Br)cc1,i,27*,i,i,i,16%*,i,i
O=C(CC(c1ccccc1)c1cc(Cl)ccc1O)NCCCN1CCOCC1 (stereo not given),i,i,i,i,i,.,.,.
COc1cc(/C=C2\SC(=S)N(NC(=O)c3ccc(O)cc3)C2=O)ccc1O,i,i,i,i,i,.,.,.
Cc1cc(OCC(O)CNC(C)c2ccccc2)ccc1C(C)C (stereo not given),i,i,i,i,i,.,.,.
O=C1CCCC2=C1C(c1ccc(Cl)cc1)n1c(s/c(=C\c3ccc4ccncc4c3)c1=O)=N2 (stereo not given),i,14*,i,i,i,42%*,i,196%*
CCN(CC)CCCNC(=S)N(CCO)Cc1cc2cc3c(cc2[nH]c1=O)OCCO3,i,i,i,i,i,i,i,i
